These results are taken from ChEMBL document CHEMBL3414514, “Synthesis and pharmacological evaluation of novel bisindole derivatives bearing oximes moiety: identification of novel proapoptotic agents” (Eur J Med Chem, 2015).

One assay concerns HepG2. In words: Cytotoxicity against human HepG2 cells after 2 days by MTT assay. Particulars: HepG2, 48 h. Format: functional, cell-based. The gist of the method:
(§1)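 Cells grown in medium with 10% heat-inactivated FBS at 37 C under 5% CO2. Compounds dissolved in medium with 1% DMSO; controls received 1% DMSO. After 2 days, MTT (10 mg/mL) added for 4 h, formazan dissolved in DMSO and absorbance read at 570/630 nm. Survival taken relative to negative control; IC50 by Bliss method (n = 5), at least three independent experiments.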

The test system of the next assay is HUVEC. The assay is described as follows: Cytotoxicity against human HUVEC cells after 2 days by MTT assay. It is filed as cell-based. To be noted: 48 h. The gist of the method:
as §1

A short description of assay [1]: Cytotoxicity against human SKOV3 cells after 2 days by MTT assay. It is filed as functional, cell-based. To be noted: SK-OV-3, 48 h. In a few lines: as §1
Assay [2] is described as follows: Cytotoxicity against human T24 cells after 2 days by MTT assay. To be noted: T-24, 48 h. It is filed as functional, cell-based. In a few lines:
as §1

The test system of the next assay is NCI-H460. In words: Cytotoxicity against human NCI-H460 cells after 2 days by MTT assay. It is filed as functional, cell-based. To be noted: NCI-H460, 48 h. The gist of the method:
as §1

The nature of assay [3]: Cytotoxicity against human SPCA2 cells after 2 days by MTT assay. It is filed as functional, cell-based. Particulars: SPCA2, 48 h. The gist of the method: as §1
Another assay relates to A549. In words: Cytotoxicity against human A549 cells after 2 days by MTT assay. It is filed as functional, cell-based. To be noted: A549, 48 h. The gist of the method: as §1
The next assay has as its system MGC-803. In words: Cytotoxicity against human MGC803 cells after 2 days by MTT assay. It is filed as functional, cell-based. To be noted: MGC-803, 48 h. In a few lines:
as §1

Structures are written as SMILES.

On to `O/N=C1/C(c2c[nH]c3ccc(F)cc23)=Nc2ccc(F)cc21`, for which the IC50 in the assay with HepG2 was 9.31 µM; with HUVEC, more than 100 µM; in assay [1], 9.89 µM; in assay [2], 10.1 µM; with NCI-H460, 12.8 µM; in assay [3], 13.7 µM. The IC50 in the assay with A549 was determined as 11.9 µM; in the assay with MGC-803 it was 12.3 µM.

With `O/N=C1/C(c2c[nH]c3ccc(Br)cc23)=Nc2ccc(Br)cc21`, the IC50 was 14.3 µM in the assay with HepG2; more than 100 µM in the assay on HUVEC; 19.2 µM in assay [1]; 12.5 µM in assay [2]; 18.9 µM in the assay with NCI-H460; 11.6 µM in assay [3]. Further, the IC50 with A549 amounted to 16.2 µM; in the assay with MGC-803, 13.2 µM.

On to `FC(F)(F)c1ccc(CO/N=C2/C(c3c[nH]c4ccccc34)=Nc3ccccc32)cc1`, for which the IC50 with HepG2 is 22.3 µM; in the assay with HUVEC, more than 100 µM; in assay [1], 24.2 µM; in assay [2], 18.9 µM; with NCI-H460, 24.1 µM; in assay [3], 21.2 µM. Further, the IC50 was found to be 21.9 µM in the assay on A549 and 30.6 µM in the assay on MGC-803.

Turning to `Cc1cccc2c1/C(=N\O)C(c1c[nH]c3cccc(C)c13)=N2`, the IC50 in the assay on HepG2 was 21.3 µM; in the assay with HUVEC, more than 100 µM; in assay [1], 27 µM; in assay [2], 15 µM; in the assay with NCI-H460, 24.2 µM; in assay [3], 42.2 µM. Besides, the values for the IC50 in the assay on A549 and with MGC-803 were 44.9 µM and 25 µM, respectively.

Consider `O/N=C1/C(c2c[nH]c3ccc(OCc4ccccc4)cc23)=Nc2ccc(OCc3ccccc3)cc21`, for which the IC50 was 19 µM in the assay on HepG2; more than 100 µM in the assay on HUVEC; 17.6 µM in assay [1]; 11.8 µM in assay [2]; 16.6 µM with NCI-H460; 12 µM in assay [3]. Also, the IC50 with A549 came to 19.5 µM; in the assay with MGC-803, 14.5 µM.

For `Cc1ccc(CO/N=C2/C(c3c[nH]c4ccc(Br)cc34)=Nc3ccc(Br)cc32)cc1`, the IC50 in the assay with HepG2 was 20.4 µM; with HUVEC it was more than 100 µM; in assay [1], 7.22 µM; in assay [2], 21.4 µM; in the assay with NCI-H460, 10.6 µM; in assay [3] it was 15.1 µM. Moreover, the IC50 in the assay with A549 worked out at 13.3 µM; in the assay on MGC-803 it was 31.2 µM.

`O/N=C1/C(c2c[nH]c3cc(F)ccc23)=Nc2cc(F)ccc21`: the IC50 is 13.8 µM in the assay on HepG2; more than 100 µM in the assay with HUVEC; 16.4 µM in assay [1]; 11.7 µM in assay [2]; 22.2 µM with NCI-H460; 10 µM in assay [3]. Moreover, the half-inhibitory concentration (IC50) is 21.3 µM in the assay with A549 and 22.1 µM with MGC-803.

With `c1ccc2c(c1)N=C(c1c[nH]c3ccccc13)/C2=N/OCC1CC1`, the IC50 in the assay on HepG2 was 32.1 µM; in the assay with HUVEC, more than 100 µM; in assay [1] it was 32.3 µM; in assay [2], 35.4 µM; in the assay with NCI-H460, 40.9 µM; in assay [3], 33.8 µM. Moreover, the IC50 with A549 was determined as 36.7 µM; with MGC-803, 29.9 µM.

For `COC(=O)c1ccc2c(c1)N=C(c1c[nH]c3cc(C(=O)OC)ccc13)/C2=N/O`, the IC50 in the assay with HepG2 was 20.8 µM; with HUVEC it was more than 100 µM; in assay [1], 26.8 µM; in assay [2] it was 14.3 µM; with NCI-H460, 20.8 µM; in assay [3], 27.2 µM. Moreover, the IC50 in the assay with A549 came out at 25.9 µM; in the assay on MGC-803 it was 29.8 µM.

For `N#Cc1ccc2c(c1)/C(=N\O)C(c1c[nH]c3ccc(C#N)cc13)=N2`, the IC50 is 30.1 µM in the assay with HepG2; more than 100 µM with HUVEC; 25.9 µM in assay [1]; 28.4 µM in assay [2]; 14.3 µM in the assay with NCI-H460; 19.2 µM in assay [3]. The IC50 in the assay with A549 was 14.9 µM; with MGC-803, 18.4 µM.

In the case of `O=c1[nH]cc(F)c(=O)[nH]1` [FLUOROURACIL], the IC50 with HepG2 was found to be 32 µM; in assay [1] it was 27.3 µM; in assay [2], 40.6 µM; with NCI-H460 it was 46.1 µM; in assay [3], 44.1 µM; with A549 it was 38.2 µM.
